We go through 39 molecules from ChEMBL document CHEMBL1155832, “Design, synthesis, and biological evaluation of antiviral agents targeting flavivirus envelope proteins” (J Med Chem, 2008).

Data set [1] deals with Yellow fever virus. The data set is described as follows: Antiviral activity against IRES-luciferase tagged Yellow fever virus in BHK15 cells assessed as reduction of luciferase activity after 36 hrs. Format: functional, organism-based. The following applies: BHK15, 36 h.
A short description of data set [2]: Therapeutic index, ratio of CC50 for BHK15 cells to EC50 IRES-luciferase tagged Yellow fever virus. Format: cell-based. The conditions noted are these: hamster, read-out: Ratio CC50/EC50.
A short description of data set [3]: Cytotoxicity against BHK15 cells assessed as cell viability after 36 hrs by MTT assay. Format: cell-based, Mesocricetus auratus. The conditions noted are these: hamster, bhk15, 36 h.
In data set [4] the test system is dengue virus type 2. The data set is described as follows: Antiviral activity against Dengue virus 2 16681 in BHK15 cells at 50 uM after 48 hrs by immunofluorescence assay. Format: functional. The following applies: Dengue virus, 16681, BHK15, 48 h. Summed up:
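Den-2 strain 16681 added to BHK monolayers at MOI 0.025 for 1 h at room temperature, then washed with PBS. Overlaid with MEM + 2.5% FBS containing compound at 50 µM and kept at 34 °C for 48 h. Fixed cells were stained with anti-dengue capsid antibody (2 h), a TRITC secondary and DAPI. Infected versus total cells were counted in three random fields per well to give percent inhibition.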

Data set [5] deals with Yellow fever virus. Description: Antiviral activity against IRES-luciferase tagged Yellow fever virus in BHK15 cells assessed as reduction of luciferase activity at 50 uM after 36 hrs. The following applies: BHK15, 36 h. Format: functional. In short, it runs like this: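 Primary screen of the YFV-IRES-Luc (YFV 17D reporter) infection at MOI 0.1 in confluent BHK-15 cells. Compound was given at a single 50 µM concentration for ~36 h at 37 °C, 5% CO2. Percent inhibition came from lysate firefly luciferase luminescence versus DMSO-treated infected cells. Over 50% inhibition counted as active.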

Consider `C/C(=N\NC(=N)N)c1ccc(NC(=O)Nc2ccc(/C(C)=N/NC(=N)N)cc2)cc1`, for which the EC50 in data set [1] was 13 µM. Further, the selectivity ratio in data set [2] was 30.6. Further, in data set [3], the CC50 was determined as 398 µM. For `c1ccc(-c2cc(-c3ccccc3)[nH]n2)cc1`, the EC50 in data set [1] is 44 µM. Moreover, the selectivity ratio in data set [2] was 2.8. Moreover, the CC50 in data set [3] came to 123 µM. For the molecule `COC(=O)c1sc(-c2ccc(Cl)cc2)nc1C(Br)Br`, the EC50 in data set [1] was found to be 0.9 µM. Further, the inhibition at 50 µM in data set [4] and in data set [5] was 99% throughout. For the same molecule, the selectivity ratio in data set [2] came out at 170. Moreover, in data set [3], the CC50 stood at 153 µM.

Turning to `COC(=O)c1sc(-c2ccc(Cl)cc2)nc1C`, the EC50 in data set [1] is above 50 µM. As to `Nc1ccccc1SCc1csc(-c2cccnc2)n1`, the EC50 in data set [1] was above 50 µM. As to `COC(=O)c1sc(N(Cc2ccc(C(C)=O)cc2)Cc2ccc(C(C)=O)cc2)nc1C`, the EC50 in data set [1] is 25 µM. For the same molecule, the selectivity ratio in data set [2] amounted to 8. In data set [3], the 50% cytotoxic concentration (CC50) worked out at 200 µM. Take `CC(=O)c1ccc(CN(Cc2ccc(C(C)=O)cc2)c2nc(C)c(C(=O)NCc3ccc(Cl)cc3Cl)s2)cc1`: the EC50 in data set [1] is above 50 µM. Consider `COC(=O)c1sc(N(Cc2ccc(C(C)=O)cc2)C(C)=O)nc1C`, for which the EC50 in data set [1] is above 50 µM.

For the molecule `Nc1ccccc1SCc1csc(-c2ccc(Cl)cc2)n1`, the EC50 in data set [1] stood at 31 µM. Also, in data set [2], the selectivity ratio worked out at 2. Further, the cytotoxic concentration (CC50) in data set [3] was determined as 61 µM. As to `COC(=O)c1sc(-c2ccncc2)nc1C`, the EC50 in data set [1] was above 50 µM. For the molecule `Cc1nc(-n2nc(-c3ccccc3)cc2-c2ccccc2)sc1C(=O)Oc1ccc(I)cc1`, the EC50 in data set [1] was above 50 µM.

As for `Cc1nc(-n2nc(-c3ccccc3)cc2-c2ccccc2)sc1C(=O)NCc1ccc(Cl)c(Cl)c1`, the EC50 in data set [1] amounted to 5 µM. Moreover, the selectivity ratio in data set [2] was 37. The CC50 in data set [3] worked out at 186 µM.

For `Cc1nc(-n2nc(-c3ccccc3)cc2-c2ccccc2)sc1C(=O)/C=C/c1ccc(Cl)c(Cl)c1`, the EC50 in data set [1] was 51 µM. Also, the selectivity ratio in data set [2] was found to be 1.37. In addition, the CC50 in data set [3] amounted to 70 µM.

As to `Nc1ccccc1SCc1csc(-c2ccccc2)n1`, in data set [1], the EC50 worked out at 46 µM. Moreover, the selectivity ratio in data set [2] came to 2.6. In data set [3], the CC50 came to 119 µM. The like results for `Nc1ccc(SCc2csc(-c3ccccc3Cl)n2)cc1` were, in that order, 40 µM, 3.2 and 131 µM. As for `COC(=O)c1sc(NC(=O)Nc2ccc(/C(C)=N/NC(N)=O)cc2)nc1C`, in data set [1], the EC50 was above 50 µM. The same measure, in the same setting: then `CC(=O)c1ccc(NC(=O)Nc2nc(C)c(C(=O)NCc3ccc(Cl)cc3Cl)s2)cc1`, with above 50 µM; and `Cc1nc(-n2nc(-c3ccccc3)cc2-c2ccccc2)sc1C(=O)OCC12CC3CC(CC(C3)C1)C2`, with above 50 µM. For `Cc1csc(-c2ccc(Cl)cc2)n1`, in data set [1], the EC50 was above 50 µM.

On to `C/C(=N\NC(N)=O)c1ccc(NC(=O)Nc2nc(C)c(C(=O)NCc3ccc(Cl)cc3Cl)s2)cc1`, for which, in data set [1], the EC50 is above 50 µM. For the molecule `C/C(=N\NC(=N)N)c1ccc(NC(=O)Nc2nc(C)c(C(=O)NCc3ccc(Cl)cc3Cl)s2)cc1`, in data set [1], the EC50 is 37.6 µM. Also, in data set [2], the selectivity ratio worked out at 4.1. Moreover, the half-maximal cytotoxic concentration (CC50) in data set [3] was determined as 154 µM. For the molecule `Cc1nc(-c2ccc(Cl)cc2)sc1C(=O)OCC12CC3CC(CC(C3)C1)C2`, the EC50 in data set [1] is above 50 µM. For the molecule `Cc1nc(-n2nc(-c3ccccc3)cc2-c2ccccc2)sc1C(=O)OC(C)C`, in data set [1], the EC50 is above 50 µM. In the case of `Nc1ccc(SCc2csc(-c3ccccc3)n2)cc1`, the EC50 in data set [1] came out at 37 µM. In addition, the selectivity ratio in data set [2] is 4.2. Besides, the CC50 in data set [3] came to 155 µM. As for `Nc1ccc(SCc2csc(-c3cccnc3)n2)cc1`, in data set [1], the EC50 was above 50 µM. On the same count and under the same terms, then `Clc1ccc(-c2nc(CSc3cccc(Cl)c3)cs2)cc1`, with above 50 µM; and `CCOC(=O)c1sc(-n2nc(-c3ccccc3)cc2-c2ccccc2)nc1C`, with above 50 µM; and `ClCc1csc(-c2ccc(Cl)cc2)n1`, with above 50 µM. Turning to `Cc1nc(-n2nc(-c3ccccc3)cc2-c2ccccc2)sc1C(=O)O`, the EC50 in data set [1] is above 50 µM. Turning to `Cc1nc(-c2ccc(Cl)cc2)sc1C(=O)NCc1ccc(Cl)c(Cl)c1`, the EC50 in data set [1] was above 50 µM. On to `Nc1ccccc1SCc1csc(-c2ccccc2Cl)n1`, for which the EC50 in data set [1] stood at 46 µM. In data set [2], the selectivity ratio was found to be 2.9. Also, in data set [3], the CC50 worked out at 133 µM. For `COC(=O)c1sc(NC(=O)Nc2ccc(/C(C)=N/NC(=N)N)cc2)nc1C`, the EC50 in data set [1] is above 50 µM. Still for that read-out and setting: the figure for `Cc1nc(-n2nc(-c3ccccc3)cc2-c2ccccc2)sc1C(=O)OCc1ccc(I)cc1` is above 50 µM. On to `CC(=O)c1ccc(NC(=O)Nc2nc(C)c(C(=O)NCc3ccc(Cl)c(Cl)c3)s2)cc1`, for which the EC50 in data set [1] turned out to be 37 µM. Further, the selectivity ratio in data set [2] is 3.7. For the same molecule, the CC50 in data set [3] was 138 µM. In the case of `COC(=O)c1sc(-c2ccccc2)nc1C`, the EC50 in data set [1] was above 50 µM. Same read-out and setting: then `CC(=O)c1ccc(NC(=O)Nc2nc(C)c(C(=O)O)s2)cc1`, with above 50 µM. On to `Nc1ccc(SCc2csc(-c3ccc(Cl)cc3)n2)cc1`, for which the EC50 in data set [1] was 29 µM. Moreover, the selectivity ratio in data set [2] worked out at 5.2. For the same molecule, the CC50 in data set [3] is 151 µM. `CCCCCCCCOC(=O)c1sc(-n2nc(-c3ccccc3)cc2-c2ccccc2)nc1C`: the EC50 in data set [1] was above 50 µM. With `COC(=O)c1sc(NC(=O)Nc2ccc(C(C)=O)cc2)nc1C`, the EC50 in data set [1] is 13.9 µM. For the same molecule, in data set [2], the selectivity ratio was found to be 11.2. Also, the CC50 in data set [3] came to 155 µM.

One may read the EC50 as the concentration needed to bring the measured effect to its halfway point. In general, CC50 refers to the concentration giving 50% cytotoxicity. By inhibition is commonly meant how much of the control response was suppressed.
